These results are taken from ChEMBL document CHEMBL1134897, “C-3 Amido-indole cannabinoid receptor modulators” (Bioorg Med Chem Lett, 2002).

T1 sequence (P34972 whole entry): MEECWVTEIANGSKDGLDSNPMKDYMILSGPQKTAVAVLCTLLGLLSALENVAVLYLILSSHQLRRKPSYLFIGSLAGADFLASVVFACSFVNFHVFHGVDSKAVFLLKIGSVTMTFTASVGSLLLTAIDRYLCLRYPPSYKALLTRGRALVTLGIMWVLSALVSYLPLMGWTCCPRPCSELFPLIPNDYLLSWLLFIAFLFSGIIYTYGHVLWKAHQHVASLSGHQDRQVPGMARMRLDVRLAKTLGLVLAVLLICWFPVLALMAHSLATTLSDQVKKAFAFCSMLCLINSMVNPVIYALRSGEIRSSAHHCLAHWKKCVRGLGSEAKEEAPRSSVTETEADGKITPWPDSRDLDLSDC
Chain of Cannabinoid receptor (Homo sapiens) (P21554 whole entry, looked up): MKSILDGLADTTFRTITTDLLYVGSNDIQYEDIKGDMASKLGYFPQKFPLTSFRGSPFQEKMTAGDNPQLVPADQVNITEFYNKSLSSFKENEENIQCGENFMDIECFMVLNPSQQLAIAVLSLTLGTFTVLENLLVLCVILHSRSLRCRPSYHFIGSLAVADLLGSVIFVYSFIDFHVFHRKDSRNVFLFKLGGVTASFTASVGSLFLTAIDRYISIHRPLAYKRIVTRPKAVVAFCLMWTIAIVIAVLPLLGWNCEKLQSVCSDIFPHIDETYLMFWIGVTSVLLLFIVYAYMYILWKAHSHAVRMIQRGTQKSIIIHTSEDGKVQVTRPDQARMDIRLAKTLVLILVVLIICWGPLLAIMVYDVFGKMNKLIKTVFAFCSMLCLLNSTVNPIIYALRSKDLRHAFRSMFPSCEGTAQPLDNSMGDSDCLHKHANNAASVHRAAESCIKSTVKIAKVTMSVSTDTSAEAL
Chain of Cannabinoid receptor (Homo sapiens) (P34972 whole entry, looked up): as the sequence (P34972 whole entry) above

The target of one test is T1, Cannabinoid receptor 2 (Homo sapiens, UniProt P34972). The test can be described thus: Binding affinity against human CB2 receptor expressed in CHO cells by using WIN-55212-2 Mesylate [573H] as Radioactive tracer. Type of test: cell-based. A digest of the protocol:
(§1)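 Membranes (50 µg) from CHO-K1 cells expressing human CB2 or CB1. Tracer is [5,7-3H]WIN 55,212-2 mesylate for CB2 and CP55,940 for CB1, routinely at 10 nM. Incubated with test compound in HEPES pH 7.4 buffer (EDTA, MgCl₂, 0.3% BSA) for 2 h at room temperature with shaking. Bound label is collected by filtration and counted by scintillation. Single-point values are % inhibition at […] test compound.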
For the compound `COC(=O)[C@H](Cc1cccc(Cl)c1)NC(=O)c1c(C)n(CCN2CCOCC2)c2c(OC)cccc12`, the Ki was determined as 31 nM.

With `CCc1c(C(=O)N[C@H]2C3(C)CCC(C3)C2(C)C)c2cccc(OC)c2n1CCN1CCOCC1` (some centres undefined), the Ki was determined as 103 nM.

With `COc1cccc2c(C(=O)NC3C4(C)CCC(C4)C3(C)C)cn(CCN3CCOCC3)c12` (centres undefined), the Ki turned out to be 12 nM.

As for `CCCCCn1c(C)c(C(=O)NC2C(C)(C)[C@@H]3CC[C@@]2(C)C3)c2cccc(OC)c21` (some centres undefined), the Ki was found to be 5 nM.

As for `COc1cccc2c(C(=O)N[C@H]3C4(C)CCC(C4)C3(C)C)c(C)n(CCN3CCOCC3)c12` (some centres undefined), the Ki is 30 nM.

As for `CCC(=O)[C@H](Cc1ccccc1)NC(=O)c1c(C)n(CCN2CCOCC2)c2c(OC)cccc12`, the Ki was determined as 24 nM.

Consider `COc1cccc2c(C(=O)NC3CC(C)(C)CCC3(C)C)c(C)n(CCN3CCOCC3)c12` (centres undefined), for which the inhibition constant Ki was 38 nM.

As to `CO/N=C(\C)[C@H](Cc1ccccc1)NC(=O)c1c(C)n(CCN2CCOCC2)c2c(OC)cccc12`, the inhibitory constant (Ki) is 184 nM.

In the case of `COc1cccc2c(C(=O)N[C@@H]3C4(C)CCC(C4)C3(C)C)c(C)n(CCN3CCOCC3)c12` (some centres undefined), the inhibition constant Ki is 41 nM.

On to `COC(=O)[C@H](Cc1ccccc1)NC(=O)c1c(C)n(CCN2CCOCC2)c2ccccc12`, for which the inhibitory constant (Ki) was 250 nM.

Regarding `COc1cccc2c(C(=O)NC3C(C)(C)[C@@H]4CC[C@@]3(C)C4)c(C)n(CCN(C)C)c12` (some centres undefined), the inhibition constant (Ki) is 505 nM.

`COc1cccc2c(C(=O)NC3CCCC3(C)C)c(C)n(CCN3CCOCC3)c12` (centres undefined): the inhibition constant Ki worked out at 205 nM.

As for `COCCn1c(C)c(C(=O)NC2C(C)(C)[C@@H]3CC[C@@]2(C)C3)c2cccc(OC)c21` (some centres undefined), the inhibition constant (Ki) amounted to 60 nM.

Regarding `COc1cccc2c(C(=O)N[C@@H](Cc3ccccc3)c3ccno3)c(C)n(CCN3CCOCC3)c12`, the inhibition constant Ki was found to be 169 nM.

For `COc1cccc2c(C(=O)N[C@H](C)Cc3ccccc3)c(C)n(CCN3CCOCC3)c12`, the inhibitory constant (Ki) came to 263 nM.

Take `COc1cc(Cl)cc2c(C(=O)N[C@@H]3C4(C)CCC(C4)C3(C)C)c(C)n(CCN3CCOCC3)c12` (some centres undefined): the Ki turned out to be 251 nM.

For the compound `COc1cccc2c(C(=O)NC3C(C)(C)[C@@H]4CC[C@@]3(C)C4)c(C)n(CCCN3CCOCC3)c12` (some centres undefined), the Ki stood at 25 nM.

As for `COc1cccc2c(C(=O)N[C@@H](C)Cc3ccccc3)cn(CCN3CCOCC3)c12`, the inhibitory constant (Ki) is 71 nM.

Turning to `COc1cccc2c(C(=O)N[C@@H]3C4(C)CCC(C4)C3(C)C)cn(CCN3CCOCC3)c12` (some centres undefined), the Ki amounted to 13 nM.

For the compound `COC(=O)[C@H](Cc1cscn1)NC(=O)c1c(C)n(CCN2CCOCC2)c2c(OC)cccc12`, the Ki came to 20 nM.

As for `COc1cccc2c(C(=O)N[C@@H]3C(C)(C)[C@@H]4CC[C@@]3(C)C4)c(C)n(CCN3CCCCC3)c12`, the Ki is 89 nM.

With `COc1cccc2c(C(=O)N[C@@H](Cc3ccccc3)c3ccon3)c(C)n(CCN3CCOCC3)c12`, the inhibition constant Ki was found to be 235 nM.

With `COc1cccc2c(C(=O)NC3CC(C)(C)CCC3(C)C)cn(CCN3CCOCC3)c12` (centres undefined), the Ki amounted to 22 nM.

For `COc1cc(F)cc2c(C(=O)N[C@H]3C4(C)CCC(C4)C3(C)C)c(C)n(CCN3CCOCC3)c12` (some centres undefined), the inhibition constant (Ki) was 18 nM.

With `COC(=O)[C@H](Cc1cccs1)NC(=O)c1c(C)n(CCN2CCOCC2)c2c(OC)cccc12`, the Ki stood at 12 nM.

For the compound `COc1cccc2c(C(=O)N[C@@H](Cc3ccccc3)C(C)=O)c(C)n(CCN3CCOCC3)c12`, the Ki is 8 nM.

For `CNC(=O)[C@H](Cc1ccccc1)NC(=O)c1c(C)n(CCN2CCOCC2)c2c(OC)cccc12`, the Ki came out at 294 nM.

The target in another test is T2, Cannabinoid receptor 1 (Homo sapiens, UniProt P21554). The test can be described thus: Binding affinity against human Cannabinoid receptor 1 expressed in CHO cells by using CP-55940 as Radioactive tracer. It is filed as cell-based.
T2 sequence (P21554 whole entry): as the sequence (P21554 whole entry, looked up) above
Turning to `COC(=O)[C@H](Cc1ccccc1)NC(=O)c1c(C)n(CCN2CCOCC2)c2c(OC)cccc12`, the Ki is 4000 nM.

For `CCCCCOc1cc(/C=C/C(=O)N[C@@H](Cc2ccc(O)cc2)C(=O)OC)ccc1OC`, the Ki came out at 5700 nM.

Another test addresses T1, Cannabinoid receptor 2. Nature of the test: Displacement of WIN-55212-2-Mesylate [573H] from human CB2 receptor expressed in CHO cells at 100 nM. Type of test: cell-based. A digest of the protocol:
as §1
`COc1cccc2c(C(=O)N[C@@H](Cc3ccccc3)c3cc[nH]n3)c(C)n(CCN3CCOCC3)c12` gave an inhibition of 7%.

The compound `COc1ccc(Br)c2c(C(=O)N[C@@H]3C4(C)CCC(C4)C3(C)C)c(C)n(CCN3CCOCC3)c12` (some centres undefined) came in with an inhibition of 42%.

In turn, `COc1ccc(C#N)c2c(C(=O)N[C@@H]3C4(C)CCC(C4)C3(C)C)c(C)n(CCN3CCOCC3)c12` (some centres undefined) yielded an inhibition of 33%.

`COc1cccc2c(C(=O)N[C@H](C#N)Cc3ccccc3)c(C)n(CCN3CCOCC3)c12` had an inhibition of 18%.

The compound `COc1cc(OC)c2c(c1)c(C(=O)N[C@@H]1C3(C)CCC(C3)C1(C)C)c(C)n2CCN1CCOCC1` (some centres undefined) registered an inhibition of 0%.

`COc1cccc2c(C(=O)N[C@@H](Cc3ccccc3)C(=O)N(C)C)c(C)n(CCN3CCOCC3)c12` came in with an inhibition of 29%.

Turning to `COc1ccc(Cl)c2c(C(=O)N[C@@H]3C4(C)CCC(C4)C3(C)C)c(C)n(CCN3CCOCC3)c12` (some centres undefined), the inhibition was 11%.

On to `COC[C@H](Cc1ccccc1)NC(=O)c1c(C)n(CCN2CCOCC2)c2c(OC)cccc12`, for which the inhibition was 6%.

In turn, `COc1c(Cl)ccc2c(C(=O)N[C@@H]3C4(C)CCC(C4)C3(C)C)c(C)n(CCN3CCOCC3)c12` (some centres undefined) showed an inhibition of 15%.

For `COc1cccc2c(C(=O)NC3C4(C)CCC(C4)C3(C)C)c(C)n(CCN3CCCC3)c12` (centres undefined), the inhibition came to 25%.

Consider `COc1ccc2c(C(=O)N[C@@H]3C4(C)CCC(C4)C3(C)C)c(C)n(CCN3CCOCC3)c2c1OC` (some centres undefined), for which the inhibition came to 0%.

Consider `CCCc1c(C(=O)N[C@@H]2C3(C)CCC(C3)C2(C)C)c2cccc(OC)c2n1CCN1CCOCC1` (some centres undefined), for which the inhibition was found to be 6%.

For the compound `CC[C@H](Cc1ccccc1)NC(=O)c1c(C)n(CCN2CCOCC2)c2c(OC)cccc12`, the inhibition was 18%.

The next test has as its target T1, Cannabinoid receptor 2. Nature of the test: Binding affinity against human Cannabinoid receptor 2 expressed in CHO cells by using WIN-55212-2 Mesylate [573H] as Radioactive tracer. Type of test: cell-based. The method in brief:
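Membranes (50 µg) from CHO-K1 cells expressing human CB2 or CB1. Incubated with test compound in HEPES pH 7.4 buffer (EDTA, MgCl₂, 0.3% BSA) for 2 h at room temperature with shaking. Bound label is collected by filtration and counted by scintillation.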
Take `CCCCCOc1cc(/C=C/C(=O)N[C@@H](Cc2ccccc2)C(=O)OC)ccc1OC`: the Ki came out at 86 nM.

`COC(=O)[C@H](Cc1ccccc1)NC(=O)c1c(C)n(CCN2CCOCC2)c2c(OC)cccc12`: the Ki worked out at 8 nM.

In the case of `CCCCCOc1cc(/C=C/C(=O)N[C@@H](Cc2ccc(O)cc2)C(=O)OC)ccc1OC`, the Ki stood at 120 nM.

The target of another test is T2, Cannabinoid receptor 1. The test can be described thus: Binding affinity against human Cannabinoid receptor 1 expressed in CHO cells by using CP-55940 as Radioactive tracer at 1 uM. It is filed as cell-based.
Take `CCCCCOc1cc(/C=C/C(=O)N[C@@H](Cc2ccccc2)C(=O)OC)ccc1OC`: the inhibition worked out at 51%.

For the next test, the species on record is Mus musculus. The test can be described thus: Inhibition of LPS-induced nuclear factor-kappa B (NFkB) activation and TNF production in mouse. Type of test: functional, organism-based. A digest of the protocol:
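Female Balb/c mice, 6–8 weeks old, n=8 per group, received LPS (E. coli 0111:B4) at 50 ug/kg i.p. in sterile saline. Blood was taken 90 min later and serum TNF-α measured by ELISA. Compound was dosed i.v. or orally, as solutions in various vehicles, before or at the time of LPS injection.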
For the compound `Cc1c(C(=O)c2cccc3ccccc23)c2cccc3c2n1[C@H](CN1CCOCC1)CO3` [WIN-552122], the half-maximal inhibitory concentration (IC50) amounted to 8000 nM.

In the case of `COC(=O)[C@H](Cc1ccccc1)NC(=O)c1c(C)n(CCN2CCOCC2)c2c(OC)cccc12`, the half-inhibitory concentration (IC50) was found to be 12000 nM.

A further test concerns the target Cannabinoid receptor (Homo sapiens) (UniProt P34972+P21554). Nature of the test: Ratio of binding affinity of the CB1 receptor to that of CB2 receptor; NT means not tested. Type of test: protein assay. The method in brief:
as §1
On to `CCCCCOc1cc(/C=C/C(=O)N[C@@H](Cc2ccccc2)C(=O)OC)ccc1OC`, for which the Ratio came to 0.59.
